ChEMBL document CHEMBL1123508, “Relationship between lipophilic character and urinary excretion of nitroimidazoles and nitrothiazoles in rats” (J Med Chem, 1986)

Experiments:
[1] = octanol/water
[2] = The amount of unchanged compound in urine collected at 0-36 hr after treatment; details: rat
[3] = The amount of unchanged compound in urine collected at 0-54 hr after treatment; details: rat
Rattus norvegicus [4] = assay: The total 36 hr urinary excretion of unchanged compound reported as log (percent X 10) of the administered dose; details: in vivo
[5] = The amount of unchanged compound in urine collected at 0-72 h after treatment; details: rat
Rattus norvegicus [6] = assay: The total 18 hr urinary excretion of unchanged compound reported as log (percent X 10) of the administered dose; details: in vivo
Rattus norvegicus [7] = assay: The total 72 hr urinary excretion of unchanged compound reported as log (percent X 10) of the administered dose; details: in vivo
Rattus norvegicus [8] = assay: The total 54 h urinary excretion of unchanged compound reported as log (percent X 10) of the administered dose; details: in vivo
[9] = The amount of unchanged compound detected in urine collected at 0-18 hr after treatment; details: rat
[10] = Partition coefficient (logP); details: octanol/water
[11] = (§1) The amount of the unchanged form of compound detected in the urine samples collected at 0-18 hr after the treatment by HPLC technique; type: ADME, organism-based; details: rat, read-out: Amount excreted
Method in brief: (§2)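 Female Sprague-Dawley rats (200 ± 20 g) on chow diet, three per compound, dosed ip in Me2SO (50 μmol mL⁻¹ kg⁻¹). Urine pooled over 0-18 h. One mL urine was spiked with internal standard and extracted, the residue was taken up in 200 μL methanol, and 10-20 μL was injected for HPLC of the unchanged drug. Values expressed as log (percent × 10) of dose.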

Rattus norvegicus [12] = assay: The total 18 hr urinary excretion of the unchanged form of compound in urine was reported as log (percent X 10) of the administered dose by HPLC technique; type: ADME, organism-based; details: in vivo
Method in brief: as §2

[13] = The octanol/water partition coefficient was determined; type: physicochemical; details: read-out: Log K
Method in brief: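 Classical shake-flask octanol/water partitioning with 1 M ammonium chloride buffer, pH 9.0, as the aqueous phase. For one compound the aqueous phase was 0.14 M sodium acetate-barbital buffer, pH 3.6. Concentrations in the octanol and/or aqueous layer were read by UV spectrophotometry.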

Rattus norvegicus [14] = species on record: Rattus norvegicus; assay: as §1; type: functional
Method in brief: as §2

in vivo = details: rat, urine
Rattus norvegicus [15] = species on record: Rattus norvegicus; details: in vivo, 18 h

| SMILES | Log k' [1] | dose excreted [2] [%] | dose excreted [3] [%] | Log BR (Rattus norvegicus [4]) | dose excreted [5] [%] | Log BR (Rattus norvegicus [6]) | Log BR (Rattus norvegicus [7]) | Log BR (Rattus norvegicus [8]) | dose excreted [9] [%] | logP [10] | dose excreted [11] [%] | log(10 × % of dose excreted unchanged in urine) (Rattus norvegicus [12]) | logP [13] | Amount excreted (Rattus norvegicus [14]) [%] | dose excreted (in vivo) [%] | Log BR (Rattus norvegicus [15]) |
| --- | --- | --- | --- | --- | --- | --- | --- | --- | --- | --- | --- | --- | --- | --- | --- | --- |
| Cc1ncc([N+](=O)[O-])n1CC(=O)N1CCN(C(=O)Cn2c([N+](=O)[O-])cnc2C)CC1 | 0.028 | 18.6 | 18.6 | 2.27 | 18.6 | 2.155 | 2.27 | 2.27 | 14.3 |  |  |  |  |  |  |  |
| Cn1c([N+](=O)[O-])cnc1C=O | -0.067 | 29.9 | 29.9 | 2.477 | 29.9 | 2.025 | 2.477 | 2.477 | 10.6 | -0.69 | 10.4 | 2.023 |  |  |  |  |
| O=[N+]([O-])c1c[nH]cn1 | 0 | 39.9 | 46.1 | 2.601 | 46.1 | 2.529 | 2.664 | 2.664 | 33.8 |  |  |  |  |  |  |  |
| Cc1ncc([N+](=O)[O-])n1CC(=O)Nc1ncccn1 | -0.115 | 38.9 | 42.1 | 2.59 | 42.1 | 2.569 | 2.701 | 2.701 | 37.1 | -0.3 | 35.4 | 2.549 |  |  |  |  |
| CN1CCN(Cc2ncc([N+](=O)[O-])n2C)CC1 | 0.014 | 45.5 | 45.5 | 2.658 | 45.5 | 2.62 | 2.658 | 2.658 | 41.7 | -0.33 |  |  |  |  |  |  |
| O=[N+]([O-])c1cnc(/C=C/c2ccc3c(c2)OCO3)n1CCO | 0.659 | 3.4 | 3.4 | 1.529 | 3.4 | 1.529 | 1.529 | 1.529 |  | 2.03 |  |  |  |  |  |  |
| Cc1ncc([N+](=O)[O-])n1CC(O)CO (centres undefined) | -0.199 | 64.3 | 66.4 | 2.808 | 66.4 | 2.155 | 2.822 | 2.822 | 14.3 |  |  |  | -0.63 |  |  |  |
| Cc1ncc([N+](=O)[O-])n1CCS(C)(=O)=O | -0.097 | 27.9 | 28 | 2.446 | 28 | 2.401 | 2.448 | 2.448 | 25.2 | -0.35 |  | 2.394 |  | 24.8 |  |  |
| Cn1c([N+](=O)[O-])cnc1CO | -0.11 | 56.8 | 60.6 | 2.754 | 64.9 | 2.513 | 2.81 | 2.782 | 32.6 | -0.03 |  |  |  |  |  |  |
| Cc1ncc([N+](=O)[O-])n1CC(O)Cn1c([N+](=O)[O-])cnc1C | 0.199 | 22.8 | 22.8 | 2.358 | 22.8 | 2.26 | 2.358 | 2.358 | 18.2 | 0.31 |  |  |  |  | 15.7 | 2.196 |
| Cn1c([N+](=O)[O-])cnc1C1CC1 | 0.455 | 12.9 | 12.9 | 2.113 | 12.9 | 1.613 | 2.113 | 2.113 | 4.1 | 1 |  |  |  |  |  |  |
| Nc1ncc(S(=O)(=O)c2ccc([N+](=O)[O-])cc2)s1 | -0.049 | 64.7 | 64.7 | 2.811 | 64.7 | 2.687 | 2.811 | 2.811 | 48.6 | -0.43 |  |  |  |  |  |  |
| CCC(CC)C(O)Cn1c([N+](=O)[O-])cnc1C (centres undefined) | 0.058 | 51.7 | 51.7 | 2.713 | 51.7 | 2.561 | 2.713 | 2.713 | 36.4 | -0.08 |  |  |  |  |  |  |
| Cn1c([N+](=O)[O-])cnc1/C=C(\Oc1ccccc1)C(=O)O | -0.199 | 19 | 21.7 | 2.28 | 21.7 | 1.4 | 2.337 | 2.337 | 2.5 | -1 |  |  |  |  |  |  |
| CCN(CC)CCOCCn1c([N+](=O)[O-])cnc1C | 0.021 | 28.5 | 28.5 | 2.455 | 28.5 | 2.369 | 2.455 | 2.455 | 23.4 | -0.38 |  |  |  |  |  |  |
| Cn1c([N+](=O)[O-])cnc1/C=C/c1ccnc(N)n1 [AZANIDAZOLE] | 0.423 | 16 | 16 | 2.202 | 16 | 2.142 | 2.202 | 2.202 | 13.8 | 0.85 | 11.3 | 2.054 |  |  |  |  |
| COC(=S)NCCn1c([N+](=O)[O-])cnc1C [CARNIDAZOLE] | 0.465 | 21.5 | 23.1 | 2.33 | 23.1 | 1.826 | 2.364 | 2.364 | 6.7 | 0.9 | 6.5 | 1.819 |  |  |  |  |
| CC(C)c1ncc([N+](=O)[O-])n1C [IPRONIDAZOLE] | 0.45 | 9.1 | 9.1 | 1.96 | 9.1 | 1.633 | 1.96 | 1.96 | 4.3 | 1.06 | 2.5 | 1.398 |  |  |  |  |
| Cc1ncc([N+](=O)[O-])n1CCO [METRONIDAZOLE] | -0.067 | 49.2 | 49.2 | 2.692 | 49.2 | 2.484 | 2.692 | 2.692 | 30.5 | -0.1 | 25 | 2.407 |  |  |  |  |
| O=[N+]([O-])c1cncn1CCN1CCOCC1 [NIMORAZOLE] | 0.188 | 52.4 | 52.4 | 2.719 | 52.4 | 2.639 | 2.719 | 2.719 | 43.6 |  |  |  |  |  |  |  |
| O=C1NCCN1c1ncc([N+](=O)[O-])s1 [NIRIDAZOLE] | 0.363 | 7.3 | 7.3 | 1.861 | 7.3 | 1.663 | 1.861 | 1.861 | 4.6 | 0.92 |  |  |  |  |  |  |
| Cc1ncc([N+](=O)[O-])n1CC(O)CCl (centres undefined) [ORNIDAZOLE] |  | 29.6 | 36.9 | 2.471 | 42.1 | 2.121 | 2.625 | 2.567 | 13.2 |  | 11.7 | 2.068 |  |  |  |  |
| CCS(=O)(=O)CCn1c([N+](=O)[O-])cnc1C [TINIDAZOLE] | -0.125 | 66.3 | 66.3 | 2.822 | 66.3 | 2.468 | 2.822 | 2.822 | 29.4 | -0.36 | 27.3 | 2.436 |  |  |  |  |
